According to ChEMBL document CHEMBL1143965, “N-Phenyl-N'-(2-chloroethyl)ureas (CEUs) as potential antineoplastic agents. Part 3: role of carbonyl groups in the covalent binding to the colchicine-binding site” (2008):

Legend:
Format in all cases: functional
[1] = system: M21; assay: Induction of apoptosis in human M21 cells at 3 uM
[2] = system: M21; assay: Cell cycle arrest in human M21 cells by accumulation at G2/M phase at 3 uM after 24 hrs by flow cytometry
Summary of the method: (§1)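 Exponentially growing M21 cells were exposed to drug (DMSO vehicle, <0.5% v/v) for 24 h, then collected and fixed with ice-cold ethanol. 5×10^5 cells were stained in PBS with 50 µg/mL propidium iodide plus 40 U/mL RNase A for 30 min at room temperature. Phase distribution was measured by flow cytometry.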

[3] = system: M21; assay: Cell cycle arrest in human M21 cells by accumulation at G0/G1 phase at 10 uM after 24 hrs by flow cytometry; summary of the method: as §1
[4] = system: M21; assay: Cell cycle arrest in human M21 cells by accumulation at S phase at 10 uM after 24 hrs by flow cytometry; summary of the method: as §1
[5] = system: M21; assay: Induction of apoptosis in human M21 cells at 10 uM
[6] = system: M21; assay: Cell cycle arrest in human M21 cells by accumulation at G0/G1 phase at 3 uM after 24 hrs by flow cytometry; summary of the method: as §1
[7] = system: M21; assay: Cell cycle arrest in human M21 cells by accumulation at S phase at 3 uM after 24 hrs by flow cytometry; summary of the method: as §1
[8] = system: MCF7; assay: Antiproliferative activity against human MCF7 cells after 48 hrs; details: MCF7, 48 h
Summary of the method: (§2)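 NCI-style sulforhodamine B growth assay. Cells in high-glucose DMEM with 5% iron-supplemented bovine calf serum were preincubated 24 h at 37 °C, 5% CO2. Drugs in DMSO (final <0.5%) were added at 0.1–100 µM final for 48 h. Cells were fixed with cold TCA (10% final, 60 min, 4 °C), stained with 0.1% SRB, solubilized in 20 mM Tris, and read at 585 nm against a day-0 plate. GI50 was taken; at least two runs in triplicate.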

[9] = system: HT-29; assay: Antiproliferative activity against human HT29 cells after 48 hrs; details: HT-29, 48 h; summary of the method: as §2
[10] = system: M21; assay: Antiproliferative activity against human M21 cells after 48 hrs; details: M21, 48 h; summary of the method: as §2
[11] = system: M21; assay: Cell cycle arrest in human M21 cells by accumulation at G2/M phase at 10 uM after 24 hrs by flow cytometry; summary of the method: as §1
[12] = system: M21; assay: Induction of apoptosis in human M21 cells at 5 uM
[13] = system: M21; assay: Induction of apoptosis in human M21 cells at 15 uM
[14] = system: M21; assay: Cell cycle arrest in human M21 cells by accumulation at G2/M phase at 15 uM after 24 hrs by flow cytometry; summary of the method: as §1
[15] = system: M21; assay: Cell cycle arrest in human M21 cells by accumulation at G0/G1 phase at 5 uM after 24 hrs by flow cytometry; summary of the method: as §1
[16] = system: M21; assay: Cell cycle arrest in human M21 cells by accumulation at S phase at 5 uM after 24 hrs by flow cytometry; summary of the method: as §1
[17] = system: M21; assay: Cell cycle arrest in human M21 cells by accumulation at G0/G1 phase at 15 uM after 24 hrs by flow cytometry; summary of the method: as §1
[18] = system: M21; assay: Cell cycle arrest in human M21 cells by accumulation at G2/M phase at 5 uM after 24 hrs by flow cytometry; summary of the method: as §1
[19] = system: M21; assay: Cell cycle arrest in human M21 cells by accumulation at S phase at 15 uM after 24 hrs by flow cytometry; summary of the method: as §1
[20] = system: M21; assay: Cell cycle arrest in human M21 cells by accumulation at S phase at 7 uM after 24 hrs by flow cytometry; summary of the method: as §1
[21] = system: M21; assay: Induction of apoptosis in human M21 cells at 21 uM
[22] = system: M21; assay: Induction of apoptosis in human M21 cells at 7 uM
[23] = system: M21; assay: Cell cycle arrest in human M21 cells by accumulation at G2/M phase at 175 uM after 24 hrs by flow cytometry; summary of the method: as §1
[24] = system: M21; assay: Cell cycle arrest in human M21 cells by accumulation at S phase at 21 uM after 24 hrs by flow cytometry; summary of the method: as §1
[25] = system: M21; assay: Cell cycle arrest in human M21 cells by accumulation at S phase at 175 uM after 24 hrs by flow cytometry; summary of the method: as §1
[26] = system: M21; assay: Cell cycle arrest in human M21 cells by accumulation at G0/G1 phase at 7 uM after 24 hrs by flow cytometry; summary of the method: as §1
[27] = system: M21; assay: Cell cycle arrest in human M21 cells by accumulation at G0/G1 phase at 175 uM after 24 hrs by flow cytometry; summary of the method: as §1
[28] = system: M21; assay: Induction of apoptosis in human M21 cells at 175 uM
[29] = system: M21; assay: Cell cycle arrest in human M21 cells by accumulation at G0/G1 phase at 21 uM after 24 hrs by flow cytometry; summary of the method: as §1
[30] = system: M21; assay: Cell cycle arrest in human M21 cells by accumulation at G2/M phase at 21 uM after 24 hrs by flow cytometry; summary of the method: as §1
[31] = system: M21; assay: Cell cycle arrest in human M21 cells by accumulation at G2/M phase at 7 uM after 24 hrs by flow cytometry; summary of the method: as §1
[32] = system: M21; assay: (§3) Cell cycle arrest in human M21 cells by accumulation at G0/G1 phase at 1.2 uM after 24 hrs by flow cytometry; summary of the method: as §1
[33] = system: M21; assay: Induction of apoptosis in human M21 cells at 4 uM
[34] = system: M21; assay: Cell cycle arrest in human M21 cells by accumulation at S phase at 4 uM after 24 hrs by flow cytometry; summary of the method: as §1
[35] = system: M21; assay: Cell cycle arrest in human M21 cells by accumulation at S phase at 1.2 uM after 24 hrs by flow cytometry; summary of the method: as §1
[36] = system: M21; assay: as §3; summary of the method: as §1; remark: listed apart in the source
[37] = system: M21; assay: Induction of apoptosis in human M21 cells at 1.2 uM
[38] = system: M21; assay: Cell cycle arrest in human M21 cells by accumulation at G0/G1 phase at 4 uM after 24 hrs by flow cytometry; summary of the method: as §1
[39] = system: M21; assay: Cell cycle arrest in human M21 cells by accumulation at G2/M phase at 4 uM after 24 hrs by flow cytometry; summary of the method: as §1

Structure (SMILES)	GI50 [8] [µM]	GI50 [9] [µM]	GI50 [10] [µM]	other results
CCCCCc1cccc(NC(=O)NCCCl)c1	1.6	0.96	0.87	Activity [1]: 18%; Activity [2]: 50%; Activity [3]: 6%; Activity [4]: 7%; Activity [5]: 31%; Activity [6]: 14%; Activity [7]: 11%; Activity [11]: 49%
COCCCCCc1cccc(NC(=O)NCCCl)c1	1.9	0.84	0.94	Activity [1]: 14%; Activity [2]: 37%; Activity [3]: 7%; Activity [4]: 9%; Activity [5]: 24%; Activity [6]: 29%; Activity [7]: 14%; Activity [11]: 52%
NC(=O)CCCCCc1cccc(NC(=O)NCCCl)c1	21.8	5.7	8.9	–
NC(=O)CCCCc1cccc(NC(=O)NCCCl)c1	11.2	3.6	5.7	–
O=C(O)CCCCCc1cccc(NC(=O)NCCCl)c1	> 100	35.9	47.5	–
CCOC(=O)CCCCCc1cccc(NC(=O)NCCCl)c1	22.5	19.8	17.7	–
CC(=O)c1cccc(NC(=O)NCCCl)c1	> 100	> 100	> 100	–
COC(=O)c1cccc(NC(=O)NCCCl)c1	> 100	80.2	86.2	–
CCOC(=O)c1cccc(NC(=O)NCCCl)c1	> 100	> 100	96.4	–
CC(=O)CCCCc1cccc(NC(=O)NCCCl)c1	2	0.6	1.1	Activity [12]: 11%; Activity [13]: 23%; Activity [14]: 53%; Activity [15]: 44%; Activity [16]: 13%; Activity [17]: 6%; Activity [18]: 25%; Activity [19]: 10%
COC(=O)CCCCc1cccc(NC(=O)NCCCl)c1	15.1	8.1	7.3	Activity [20]: 36%; Activity [21]: 6%; Activity [22]: 4%; Activity [23]: 62%; Activity [24]: 34%; Activity [25]: 1%; Activity [26]: 46%; Activity [27]: 18%; Activity [28]: 19%; Activity [29]: 40%; Activity [30]: 20%; Activity [31]: 14%
O=C(O)Cc1cccc(NC(=O)NCCCl)c1	> 100	> 100	> 100	–
O=C(NCCCl)Nc1cccc(C(=O)O)c1	82.9	68.1	67.9	–
CCOC(=O)CCCCc1cccc(NC(=O)NCCCl)c1	8.7	8.2	11	–
CCOC(=O)Cc1cccc(NC(=O)NCCCl)c1	> 100	> 100	> 100	–
CC(=O)CCCCCc1cccc(NC(=O)NCCCl)c1	3.9	0.9	2.1	Activity [12]: 21%; Activity [13]: 16%; Activity [14]: 53%; Activity [15]: 10%; Activity [16]: 18%; Activity [17]: 11%; Activity [18]: 48%; Activity [19]: 18%
NC(=O)c1cccc(NC(=O)NCCCl)c1	> 100	> 100	> 100	–
NC(=O)Cc1cccc(NC(=O)NCCCl)c1	> 100	> 100	> 100	–
COC(=O)CCCCCc1cccc(NC(=O)NCCCl)c1	10.2	7.2	7.1	Activity [20]: 37%; Activity [21]: 5%; Activity [22]: 4%; Activity [23]: 72%; Activity [24]: 31%; Activity [25]: 1%; Activity [26]: 45%; Activity [27]: 8%; Activity [28]: 19%; Activity [29]: 49%; Activity [30]: 15%; Activity [31]: 14%
COC(=O)Cc1cccc(NC(=O)NCCCl)c1	> 100	82.7	> 100	–
O=C(NCCCl)Nc1cccc(CCCCCO)c1	0.48	0.16	0.27	Activity [32]: 50%; Activity [33]: 27%; Activity [34]: 7%; Activity [35]: 11%; Activity [36]: 50%; Activity [37]: 12%; Activity [38]: 6%; Activity [39]: 53%
O=C(O)CCCCc1cccc(NC(=O)NCCCl)c1	> 100	> 100	> 100	–
